Results reported in ChEMBL document CHEMBL2176996, “Synthesis and structure-affinity relationships of selective high-affinity 5-HT(4) receptor antagonists: application to the design of new potential single photon emission computed tomography tracers” (J Med Chem, 2012).

How the values were obtained:
[1] = molecular target: 5-hydroxytryptamine receptor 4 (Cavia porcellus, UniProt O70528); assay: Displacement of [3H]GR113808 from 5HT4R in guinea pig striatal membranes; assay type: cell membranes, Striatum, Membrane
Sequence of 5-hydroxytryptamine receptor 4 (Cavia porcellus, UniProt O70528) (O70528 whole entry): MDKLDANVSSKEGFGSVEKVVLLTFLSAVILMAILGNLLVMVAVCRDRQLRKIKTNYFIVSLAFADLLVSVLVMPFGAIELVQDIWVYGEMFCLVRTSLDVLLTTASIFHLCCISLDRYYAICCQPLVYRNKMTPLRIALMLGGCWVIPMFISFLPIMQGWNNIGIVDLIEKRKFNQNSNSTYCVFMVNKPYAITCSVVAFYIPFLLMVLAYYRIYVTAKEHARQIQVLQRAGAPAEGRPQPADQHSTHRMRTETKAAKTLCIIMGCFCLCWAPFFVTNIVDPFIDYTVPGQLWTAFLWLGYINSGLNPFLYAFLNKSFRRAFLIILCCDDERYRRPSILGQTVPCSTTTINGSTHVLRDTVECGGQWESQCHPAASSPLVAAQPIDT

[2] = molecular target: T1, 5-hydroxytryptamine receptor 1A (Homo sapiens, UniProt P08908); assay: Binding affinity to human 5HT1A by Cerep protocol based assay
T1 sequence (P08908 whole entry): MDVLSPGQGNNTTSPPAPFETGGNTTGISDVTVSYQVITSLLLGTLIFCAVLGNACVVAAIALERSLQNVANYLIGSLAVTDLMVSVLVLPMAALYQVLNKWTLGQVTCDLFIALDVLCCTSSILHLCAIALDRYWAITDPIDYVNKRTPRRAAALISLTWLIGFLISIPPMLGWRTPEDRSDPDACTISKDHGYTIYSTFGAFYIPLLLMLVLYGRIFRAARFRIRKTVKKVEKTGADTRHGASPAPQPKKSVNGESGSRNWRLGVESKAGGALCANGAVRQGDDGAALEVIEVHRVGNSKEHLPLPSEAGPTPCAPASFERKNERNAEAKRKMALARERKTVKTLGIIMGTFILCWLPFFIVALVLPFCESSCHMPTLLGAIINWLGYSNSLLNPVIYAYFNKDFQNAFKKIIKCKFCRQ

[3] = molecular target: 5-hydroxytryptamine receptor 2A (Homo sapiens, UniProt P28223); assay: Binding affinity to human 5HT2A by Cerep protocol based assay
Sequence of 5-hydroxytryptamine receptor 2A (P28223 whole entry): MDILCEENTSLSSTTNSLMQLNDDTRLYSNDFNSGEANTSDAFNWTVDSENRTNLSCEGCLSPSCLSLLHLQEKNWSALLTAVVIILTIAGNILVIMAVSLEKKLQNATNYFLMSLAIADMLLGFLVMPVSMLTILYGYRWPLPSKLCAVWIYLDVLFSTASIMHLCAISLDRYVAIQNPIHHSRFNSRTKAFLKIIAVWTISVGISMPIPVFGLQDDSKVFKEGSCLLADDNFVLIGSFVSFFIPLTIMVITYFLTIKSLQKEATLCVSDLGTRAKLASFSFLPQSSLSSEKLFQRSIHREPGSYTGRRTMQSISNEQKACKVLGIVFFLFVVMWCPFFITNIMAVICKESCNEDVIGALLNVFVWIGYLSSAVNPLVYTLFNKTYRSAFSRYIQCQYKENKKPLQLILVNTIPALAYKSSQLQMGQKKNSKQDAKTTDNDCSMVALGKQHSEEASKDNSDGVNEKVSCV

[4] = molecular target: 5-hydroxytryptamine receptor 4 (Cavia porcellus) (UniProt O70528); assay: Displacement of [3H]GR113808 from 5HT4R in guinea pig striatal membranes at 1 uM; assay type: cell membranes; conditions: Striatum, Membrane
Sequence of 5-hydroxytryptamine receptor 4 (Cavia porcellus) (O70528 whole entry): as the sequence (O70528 whole entry) above
Method in brief: (§1)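 Native 5-HT4R in male guinea pig striatal membranes (HEPES 50 mM pH 7.4); 600 µg membrane incubated in duplicate with [3H]GR 113808 at 0.1 nM final, 37 °C, 30 min; filtration on PEI-soaked GF/B filters, cold buffer washes.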

[5] = molecular target: 5-hydroxytryptamine receptor 4 (Cavia porcellus) (UniProt O70528); assay: Displacement of [3H]GR113808 from 5HT4R in guinea pig striatal membranes at 10 nM; assay type: cell membranes; conditions: Striatum, Membrane; method in brief: as §1
[6] = molecular target: T2, 5-hydroxytryptamine receptor 4 (Homo sapiens, UniProt Q13639)
T2 sequence (Q13639 whole entry): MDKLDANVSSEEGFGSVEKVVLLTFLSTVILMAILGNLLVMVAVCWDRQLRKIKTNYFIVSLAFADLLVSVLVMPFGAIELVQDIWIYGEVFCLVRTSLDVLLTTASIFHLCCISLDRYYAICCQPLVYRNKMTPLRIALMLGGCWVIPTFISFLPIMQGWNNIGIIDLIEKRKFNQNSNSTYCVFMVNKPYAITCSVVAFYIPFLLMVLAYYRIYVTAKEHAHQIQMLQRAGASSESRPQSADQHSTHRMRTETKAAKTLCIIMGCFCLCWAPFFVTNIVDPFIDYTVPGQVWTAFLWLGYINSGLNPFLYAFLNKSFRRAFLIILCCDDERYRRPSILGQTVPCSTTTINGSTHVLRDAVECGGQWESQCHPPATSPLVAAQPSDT

[7] = molecular target: 5-hydroxytryptamine receptor 1E (Homo sapiens, UniProt P28566); assay: Binding affinity to human 5HT1E by Cerep protocol based assay
Sequence of 5-hydroxytryptamine receptor 1E (P28566 whole entry): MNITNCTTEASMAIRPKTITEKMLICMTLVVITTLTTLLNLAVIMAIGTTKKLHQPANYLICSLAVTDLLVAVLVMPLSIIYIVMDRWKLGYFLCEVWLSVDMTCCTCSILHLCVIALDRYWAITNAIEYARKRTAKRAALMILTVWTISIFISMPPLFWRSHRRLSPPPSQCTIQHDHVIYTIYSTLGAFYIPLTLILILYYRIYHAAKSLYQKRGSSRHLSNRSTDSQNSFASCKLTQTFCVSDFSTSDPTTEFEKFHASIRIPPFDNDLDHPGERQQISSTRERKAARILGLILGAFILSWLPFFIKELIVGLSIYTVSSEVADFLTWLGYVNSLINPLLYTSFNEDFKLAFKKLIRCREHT

[8] = molecular target: 5-hydroxytryptamine receptor 2B (Homo sapiens, UniProt P41595); assay: Binding affinity to human 5HT2B by Cerep protocol based assay
Sequence of 5-hydroxytryptamine receptor 2B (P41595 whole entry): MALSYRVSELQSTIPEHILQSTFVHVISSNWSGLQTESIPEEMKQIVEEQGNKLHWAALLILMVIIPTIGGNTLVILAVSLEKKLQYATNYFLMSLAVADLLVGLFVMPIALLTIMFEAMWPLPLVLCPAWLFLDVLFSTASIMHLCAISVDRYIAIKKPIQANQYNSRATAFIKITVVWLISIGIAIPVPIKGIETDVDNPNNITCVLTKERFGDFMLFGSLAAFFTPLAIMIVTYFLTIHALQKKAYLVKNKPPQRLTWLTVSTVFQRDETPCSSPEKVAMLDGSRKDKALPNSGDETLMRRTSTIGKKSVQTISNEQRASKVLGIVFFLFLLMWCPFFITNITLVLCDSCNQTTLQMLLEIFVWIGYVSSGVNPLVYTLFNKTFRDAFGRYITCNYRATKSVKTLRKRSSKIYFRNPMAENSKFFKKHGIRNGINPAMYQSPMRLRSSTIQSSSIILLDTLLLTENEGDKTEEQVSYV

[9] = molecular target: 5-hydroxytryptamine receptor 1B (Homo sapiens, UniProt P28222); assay: Binding affinity to human 5HT1B by Cerep protocol based assay
Sequence of 5-hydroxytryptamine receptor 1B (P28222 whole entry): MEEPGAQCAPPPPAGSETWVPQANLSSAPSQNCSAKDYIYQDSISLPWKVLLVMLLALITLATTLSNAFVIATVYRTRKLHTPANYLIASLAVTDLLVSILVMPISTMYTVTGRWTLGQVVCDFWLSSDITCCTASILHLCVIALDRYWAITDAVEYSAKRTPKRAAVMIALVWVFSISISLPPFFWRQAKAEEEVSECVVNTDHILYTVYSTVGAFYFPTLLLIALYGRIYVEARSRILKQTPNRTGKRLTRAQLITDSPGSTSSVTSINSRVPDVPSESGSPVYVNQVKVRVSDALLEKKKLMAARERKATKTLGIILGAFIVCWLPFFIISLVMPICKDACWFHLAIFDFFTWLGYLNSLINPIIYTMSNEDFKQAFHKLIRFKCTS

[10] = molecular target: T2, 5-hydroxytryptamine receptor 4; assay: Displacement of [3H]GR113808 from human recombinant 5HT4R expressed in HEK293T cells; assay type: cell-based, HEK-293T
[11] = molecular target: 5-hydroxytryptamine receptor 5A (Homo sapiens, UniProt P47898); assay: Binding affinity to human 5HT5A by Cerep protocol based assay
Sequence of 5-hydroxytryptamine receptor 5A (P47898 whole entry): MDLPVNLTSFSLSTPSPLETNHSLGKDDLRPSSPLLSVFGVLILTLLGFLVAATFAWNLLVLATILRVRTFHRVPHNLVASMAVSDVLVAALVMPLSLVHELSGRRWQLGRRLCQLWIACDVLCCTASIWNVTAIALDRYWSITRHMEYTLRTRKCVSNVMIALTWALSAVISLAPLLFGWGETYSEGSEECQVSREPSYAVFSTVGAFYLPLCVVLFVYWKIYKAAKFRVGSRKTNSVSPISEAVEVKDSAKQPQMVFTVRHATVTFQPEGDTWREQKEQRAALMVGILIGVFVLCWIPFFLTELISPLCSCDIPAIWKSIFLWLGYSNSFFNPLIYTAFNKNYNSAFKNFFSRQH

[12] = molecular target: T3, 5-hydroxytryptamine receptor 3A (Homo sapiens, UniProt P46098); assay: Binding affinity to human 5HT3 by Cerep protocol based assay
T3 sequence (P46098 whole entry): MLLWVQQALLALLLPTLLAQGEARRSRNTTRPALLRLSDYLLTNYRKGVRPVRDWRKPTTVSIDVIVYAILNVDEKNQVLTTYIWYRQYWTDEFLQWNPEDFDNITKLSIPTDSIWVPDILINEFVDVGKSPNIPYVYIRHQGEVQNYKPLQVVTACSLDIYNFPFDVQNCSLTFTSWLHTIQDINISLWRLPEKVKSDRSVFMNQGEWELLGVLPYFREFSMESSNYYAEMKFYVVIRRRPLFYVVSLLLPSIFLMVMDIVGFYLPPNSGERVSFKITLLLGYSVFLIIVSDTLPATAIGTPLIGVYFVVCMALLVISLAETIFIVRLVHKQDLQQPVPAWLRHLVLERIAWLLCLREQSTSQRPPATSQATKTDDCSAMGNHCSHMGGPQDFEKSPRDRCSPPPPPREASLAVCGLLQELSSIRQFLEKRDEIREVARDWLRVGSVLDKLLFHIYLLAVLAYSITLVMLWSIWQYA

[13] = molecular target: T4, 5-hydroxytryptamine receptor 2C (Homo sapiens, UniProt P28335); assay: Binding affinity to human 5HT2C by Cerep protocol based assay
T4 sequence (P28335 whole entry): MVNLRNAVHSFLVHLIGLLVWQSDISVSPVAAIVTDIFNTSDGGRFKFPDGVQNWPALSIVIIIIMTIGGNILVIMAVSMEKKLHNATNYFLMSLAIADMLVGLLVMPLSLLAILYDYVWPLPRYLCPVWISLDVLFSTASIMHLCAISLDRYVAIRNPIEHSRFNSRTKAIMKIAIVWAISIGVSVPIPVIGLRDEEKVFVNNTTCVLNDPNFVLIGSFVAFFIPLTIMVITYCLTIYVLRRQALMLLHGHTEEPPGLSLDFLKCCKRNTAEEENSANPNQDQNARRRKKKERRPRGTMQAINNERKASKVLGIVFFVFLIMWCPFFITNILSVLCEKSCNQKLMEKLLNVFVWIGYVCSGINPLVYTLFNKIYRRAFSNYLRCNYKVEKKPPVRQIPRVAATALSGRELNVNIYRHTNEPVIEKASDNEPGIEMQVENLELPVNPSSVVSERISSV

[14] = molecular target: 5-hydroxytryptamine receptor 6 (Homo sapiens, UniProt P50406); assay: Binding affinity to human 5HT6 by Cerep protocol based assay
Sequence of 5-hydroxytryptamine receptor 6 (P50406 whole entry): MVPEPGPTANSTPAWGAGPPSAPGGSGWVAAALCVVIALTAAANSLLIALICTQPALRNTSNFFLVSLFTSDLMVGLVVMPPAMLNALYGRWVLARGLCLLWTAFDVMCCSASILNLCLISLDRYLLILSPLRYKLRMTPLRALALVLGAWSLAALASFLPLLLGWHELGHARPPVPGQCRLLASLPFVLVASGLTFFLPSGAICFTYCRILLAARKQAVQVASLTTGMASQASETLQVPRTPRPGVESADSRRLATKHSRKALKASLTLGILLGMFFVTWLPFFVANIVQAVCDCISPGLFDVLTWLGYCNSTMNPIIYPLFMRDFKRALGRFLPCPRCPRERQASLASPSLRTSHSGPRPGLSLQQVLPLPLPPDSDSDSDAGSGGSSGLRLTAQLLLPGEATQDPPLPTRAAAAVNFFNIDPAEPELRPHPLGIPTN

[15] = molecular target: 5-hydroxytryptamine receptor 7 (Homo sapiens, UniProt P34969); assay: Binding affinity to human 5HT7 by Cerep protocol based assay
Sequence of 5-hydroxytryptamine receptor 7 (P34969 whole entry): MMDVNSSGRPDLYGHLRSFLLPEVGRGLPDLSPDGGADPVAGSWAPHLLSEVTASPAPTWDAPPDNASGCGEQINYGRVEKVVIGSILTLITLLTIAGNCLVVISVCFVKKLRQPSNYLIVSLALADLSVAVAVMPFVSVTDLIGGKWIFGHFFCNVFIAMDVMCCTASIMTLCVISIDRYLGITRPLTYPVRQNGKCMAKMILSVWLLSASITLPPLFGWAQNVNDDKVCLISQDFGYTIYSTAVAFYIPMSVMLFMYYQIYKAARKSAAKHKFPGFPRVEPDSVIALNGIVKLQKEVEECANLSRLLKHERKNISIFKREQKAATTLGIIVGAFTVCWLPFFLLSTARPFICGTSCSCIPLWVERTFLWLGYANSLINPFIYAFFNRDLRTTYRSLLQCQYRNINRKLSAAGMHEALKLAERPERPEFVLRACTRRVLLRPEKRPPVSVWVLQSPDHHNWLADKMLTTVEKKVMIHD

[16] = molecular target: 5-hydroxytryptamine receptor 1D (Homo sapiens, UniProt P28221); assay: Binding affinity to human 5HT1D by Cerep protocol based assay
Sequence of 5-hydroxytryptamine receptor 1D (P28221 whole entry): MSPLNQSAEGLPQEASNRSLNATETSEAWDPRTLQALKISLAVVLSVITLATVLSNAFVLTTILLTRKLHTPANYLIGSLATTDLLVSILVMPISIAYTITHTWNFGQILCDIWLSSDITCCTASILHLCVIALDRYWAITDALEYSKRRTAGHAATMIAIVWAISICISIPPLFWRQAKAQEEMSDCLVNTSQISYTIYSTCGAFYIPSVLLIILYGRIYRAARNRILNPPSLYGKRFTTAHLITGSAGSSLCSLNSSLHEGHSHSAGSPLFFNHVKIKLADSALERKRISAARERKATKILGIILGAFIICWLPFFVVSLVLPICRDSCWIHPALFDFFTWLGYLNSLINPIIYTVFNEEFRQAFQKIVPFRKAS

Compound	Ki [1] [nM]	inhibition [4] [%]	inhibition [5] [%]	further results
CCCN1CCC(COc2nc3cc(C)ccc3c3ccccc23)CC1	691			
CCCN1CCC(COc2nc3ccccc3c3cccc(F)c23)CC1	21.6			
CCCN1CCC(COc2nc3c(I)cccc3c3ncccc23)CC1				Ki [2]: 5630 nM; Ki [3]: 1820 nM
CCCN1CCC(COc2nc3ccc(F)cc3c3ccccc23)CC1		47	0	
CCCN1CCC(COc2nc3ccccc3c3ncccc23)CC1	13.1	96	64	EC50 [6]: 10 nM; Ki [7]: > 10000 nM; Ki [2]: > 10000 nM; Ki [8]: 627 nM; Ki [9]: > 10000 nM; Ki [3]: > 10000 nM; Ki [10]: 7.5 nM; Ki [11]: > 10000 nM; Ki [12]: 680 nM; Ki [13]: 2790 nM; Ki [14]: > 10000 nM; Ki [15]: > 10000 nM; Ki [16]: > 10000 nM
CCCN1CCC(COc2nc3ccc(OC)cc3c3ccccc23)CC1	233			
CCCN1CCC(COc2nc3c(Cl)cccc3c3ccccc23)CC1	21.9	100	24	EC50 [6]: 251 nM; Ki [10]: 5 nM
CCCN1CCC(COc2nc3ccc(Cl)cc3c3ccccc23)CC1		27	0	
CCCN1CCC(COc2nc3ccccc3c3cc(C)ccc23)CC1		28	0	
CCCN1CCC(COc2nc3cc(F)ccc3c3ccccc23)CC1	101			Ki [10]: 33 nM
CCCN1CCC(COc2nc3cc(Cl)ccc3c3ccccc23)CC1		85	0	
CCCN1CCC(COc2nc3ccc(C)cc3c3ccccc23)CC1	246			
